Source: ChEMBL document CHEMBL4732158, “Bicyclic Ligand-Biased Agonists of S1P: Exploring Side Chain Modifications to Modulate the PK, PD, and Safety Profiles” (J Med Chem, 2021)
Values belong to the compound of their own block, whether it stands above or below them.

Assays:
Rattus norvegicus [1] = assay: Reduction in circulating lymphocytes count in Lewis rat at 0.3 mg/kg, po measured at 4 hrs by hematology analyzer based analysis; assay type: functional; parameters: scale not given: the % may be the effect or the level left
[2] = Reduction in circulating lymphocytes count in Lewis rat at 0.3 mg/kg, po measured at 24 hrs by hematology analyzer based analysis; assay type: ADME, organism-based; parameters: scale not given: the % may be the effect or the level left; conditions: in vivo
[3] = Drug concentration in Lewis rat blood assessed as concentration of parent compound at 5 mg/kg, po measured at 24 hrs by LC-MS/MS analysis; assay type: ADME, organism-based; conditions: in vivo, 5 mg/kg, 24 h, BLD = below limit of detection
Summary of the method: (§1)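 Lewis rats (n = 2−4) dosed orally at 0.5, 1, 2 or 5 mg/kg; blood parent and phosphate metabolite concentrations and lymphocyte counts taken 4 and 24 h post-dose; phosphate-to-parent ratio from 24 h levels; significance versus vehicle by ANOVA with Dunnett's test.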

[4] = Reduction in circulating lymphocytes count in Lewis rat at 5 mg/kg, po measured at 24 hrs by hematology analyzer based analysis; assay type: ADME, organism-based; parameters: scale not given: the % may be the effect or the level left; conditions: in vivo
Summary of the method: (§2)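 Lewis rats (n = 2−4) dosed orally; whole-blood lymphocyte counts taken 4 h and 24 h after dosing and reduction expressed versus vehicle-treated rats. Significance by ANOVA with Dunnett's test (p < 0.05 vs vehicle). Blood levels of parent and phosphate metabolite measured at the same time points in this PK/PD screen.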

Rattus norvegicus [5] = assay: Reduction in circulating lymphocytes count in Lewis rat at 5 mg/kg, po measured at 4 hrs by hematology analyzer based analysis; assay type: functional; parameters: scale not given: the % may be the effect or the level left; summary of the method: as §2
[6] = Drug concentration in Lewis rat blood assessed as concentration of parent compound at 5 mg/kg, po measured at 4 hrs by LC-MS/MS analysis; assay type: ADME, organism-based; conditions: read-out: Ct; summary of the method: as §1
[7] = Pulmonary toxicity in Lewis rat assessed as fold elevation of BAL protein content at 5 mg/kg, po by chemistry analyzer based analysis relative to control; assay type: organism-based; conditions: in vivo
Summary of the method: (§3)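 Lewis rats dosed orally; bronchoalveolar lavage protein measured at study end, expressed as fold over vehicle control.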

[8] = Reduction in circulating lymphocytes count in Lewis rat at 2 mg/kg, po measured at 24 hrs by hematology analyzer based analysis; assay type: Functional, organism-based; parameters: scale not given: the % may be the effect or the level left; conditions: in vivo; summary of the method: as §2
[9] = Drug concentration in Lewis rat blood assessed as concentration of parent compound at 2 mg/kg, po measured at 24 hrs by LC-MS/MS analysis; assay type: ADME, organism-based; conditions: in vivo, read-out: Ct; summary of the method: as §1
Rattus norvegicus [10] = assay: Reduction in circulating lymphocytes count in Lewis rat at 2 mg/kg, po measured at 4 hrs by hematology analyzer based analysis; assay type: functional; parameters: scale not given: the % may be the effect or the level left; summary of the method: as §2
[11] = Ratio of drug metabolism in Lewis rat blood assessed as phosphate ester metabolite to parent drug at 2 mg/kg, po measured at 24 hrs by LC-MS/MS analysis; assay type: ADME, organism-based; conditions: in vivo; summary of the method: as §1
[12] = Drug concentration in Lewis rat blood assessed as concentration of parent compound at 2 mg/kg, po measured at 4 hrs by LC-MS/MS analysis; assay type: ADME, organism-based; conditions: read-out: Ct; for concentration at 4 h: Lewis, blood; summary of the method: as §1
[13] = Pulmonary toxicity in Lewis rat assessed as fold elevation of BAL protein content at 10 mg/kg, po by chemistry analyzer based analysis relative to control; assay type: organism-based; conditions: in vivo, 2 mg/kg, in the assay text read “2 mg/kg” for “10 mg/kg”; summary of the method: as §3
[14] = target: T1, Sphingosine 1-phosphate receptor 1 (Homo sapiens, UniProt P21453); assay: Agonist activity at recombinant human S1P1 expressed in CHO cell membranes assessed as stimulation of [35S]-GTPgammaS binding measured after 45 mins by liquid scintillation counting method; assay type: functional, Cell membrane
[15] = target: T1, Sphingosine 1-phosphate receptor 1; assay: Agonist activity at human recombinant S1P1 expressed in CHO cells assessed as stimulation of ERK phosphorylation incubated for 7 mins by microplate reader analysis; assay type: cell-based
[16] = target: Sphingosine 1-phosphate receptor 3 (Homo sapiens, UniProt Q99500); assay: Agonist activity at recombinant human S1P3 expressed in CHO cell membranes assessed as stimulation of [35S]-GTPgammaS binding measured after 45 mins by liquid scintillation counting method; assay type: functional, Membrane
[17] = target: T1, Sphingosine 1-phosphate receptor 1; assay: Agonist activity at human recombinant C-terminal GFP-fused S1P1 expressed in CHO cells assessed as induction of receptor internalization incubated for 50 mins by fluorescence based confocal laser scanning microscopic analysis; assay type: cell-based
[18] = target: T1, Sphingosine 1-phosphate receptor 1; assay: Displacement of [33P]-SIP from human recombinant S1P1 expressed in CHO cell membranes measured after 45 mins by TopCount scintillation counting method; parameters: species or system Cell membrane
[19] = Antimigratory activity against human T cells assessed as inhibition of S1P-induced T cell migration preincubated for 10 mins followed by addition of S1P measured after 120 mins by calcein-AM dye based fluorescence analysis; assay type: functional
[20] = Cardiotoxicity in human iPSC derived cardiomyocytes assessed as change in heart rate at 10 nM measured over 2 hrs by multi-electrode array relative to control; assay type: toxicity, cell-based; conditions: stem cell-derived cardiomyocyte, 0.01 µM
Summary of the method: (§4)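 Phosphate metabolite of each compound prepared and tested on cultured human induced pluripotent stem cell-derived cardiomyocytes at 1 and 10 nM; beat rate change averaged over three or more replicates per concentration unless noted (some n = 2).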

[21] = Pulmonary toxicity in Lewis rat assessed as fold elevation of BAL protein content at 2 mg/kg, po by chemistry analyzer based analysis relative to control; assay type: organism-based; conditions: in vivo; summary of the method: as §3
[22] = Half life in Lewis rat at 2 mg/kg, po measured at 4 to 72 hrs; assay type: ADME, organism-based; conditions: in vivo, time 4-72 hrs
Summary of the method: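 Half-life estimated from oral-dosing blood PK profiles in Lewis rats sampled at four time points: 4, 24, 48 and 72 h.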

[23] = Cardiotoxicity in human iPSC derived cardiomyocytes assessed as change in heart rate at 1 nM measured over 2 hrs by multi-electrode array relative to control; assay type: toxicity, cell-based; conditions: stem cell-derived cardiomyocyte, 0.001 µM; summary of the method: as §4
[24] = Drug metabolism in Lewis rat blood assessed as parent compound concentration at 0.5 mg/kg, po measured at 4 hrs by LC-MS/MS analysis; assay type: ADME, organism-based; conditions: Lewis, blood, read-out: Ct; summary of the method: as §1
[25] = Reduction in circulating lymphocytes count in Lewis rat at 0.5 mg/kg, po measured at 4 hrs by hematology analyzer based analysis; assay type: ADME, organism-based; parameters: scale not given: the % may be the effect or the level left; conditions: in vivo; summary of the method: as §1
[26] = Drug metabolism in Lewis rat blood assessed as parent compound concentration at 0.5 mg/kg, po measured at 24 hrs by LC-MS/MS analysis; assay type: ADME, organism-based; conditions: Lewis, blood, read-out: Ct; summary of the method: as §1
[27] = Reduction in circulating lymphocytes count in Lewis rat at 0.5 mg/kg, po measured at 24 hrs by hematology analyzer based analysis; assay type: ADME, organism-based; parameters: scale not given: the % may be the effect or the level left; conditions: in vivo; summary of the method: as §1
[28] = AUC ratio in orally dosed Beagle dog blood assessed as phosphate metabolite to parent compound; assay type: ADME, organism-based, Canis lupus familiaris; conditions: in vivo, po
Summary of the method: (§5)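 Phosphate-to-parent ratio computed as blood AUC ratio after oral dosing in rats, dogs and monkeys.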

[29] = AUC ratio in orally dosed cynomolgus monkey blood assessed as phosphate metabolite to parent compound; assay type: ADME, organism-based, Macaca fascicularis; conditions: in vivo, po; summary of the method: as §5
[30] = AUC ratio in orally dosed human blood assessed as phosphate metabolite to parent compound; assay type: ADME, organism-based; conditions: po
[31] = AUC ratio in orally dosed Sprague-Dawley rat blood assessed as phosphate metabolite to parent compound; assay type: ADME, organism-based; conditions: in vivo, po; summary of the method: as §5

T1 sequence (P21453 whole entry): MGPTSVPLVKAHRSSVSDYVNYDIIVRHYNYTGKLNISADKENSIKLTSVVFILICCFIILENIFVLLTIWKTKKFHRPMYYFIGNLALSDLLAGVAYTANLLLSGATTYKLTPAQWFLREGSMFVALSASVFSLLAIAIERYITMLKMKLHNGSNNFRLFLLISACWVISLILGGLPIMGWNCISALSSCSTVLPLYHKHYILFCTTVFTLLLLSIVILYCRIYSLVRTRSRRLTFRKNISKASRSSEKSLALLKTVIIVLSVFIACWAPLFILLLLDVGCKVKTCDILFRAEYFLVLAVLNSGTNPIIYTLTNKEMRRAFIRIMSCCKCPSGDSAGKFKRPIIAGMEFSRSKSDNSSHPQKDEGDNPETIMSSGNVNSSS
Sphingosine 1-phosphate receptor 3, sequence (Q99500 whole entry, the tested form may be a part): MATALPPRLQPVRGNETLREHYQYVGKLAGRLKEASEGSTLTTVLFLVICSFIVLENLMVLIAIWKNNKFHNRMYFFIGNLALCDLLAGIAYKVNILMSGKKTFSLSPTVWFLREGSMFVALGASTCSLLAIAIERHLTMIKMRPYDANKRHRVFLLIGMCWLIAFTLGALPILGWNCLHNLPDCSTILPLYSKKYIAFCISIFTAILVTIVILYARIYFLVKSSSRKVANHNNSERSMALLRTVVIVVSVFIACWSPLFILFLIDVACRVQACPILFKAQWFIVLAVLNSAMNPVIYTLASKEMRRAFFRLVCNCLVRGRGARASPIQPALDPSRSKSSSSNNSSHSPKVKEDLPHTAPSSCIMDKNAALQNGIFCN

- Activity [2]: 22%
Structure (SMILES): C/C=C\CCC[C@@H]1CCc2cc([C@H]3CC[C@](N)(CO)C3)ccc2C1
- Activity (Rattus norvegicus [1]): 0%

- Ct [3]: Bld
- Activity [4]: 16%
- concentration at 4 h [6]: 44 nM
Structure (SMILES): CCCCS(=O)(=O)C[C@@H]1CCc2cc([C@H]3CC[C@](N)(CO)C3)ccc2C1
- Activity (Rattus norvegicus [5]): 13%
- fold change (FC) [7]: 0.8

- Activity [8]: 87%
- concentration [9]: 110 nM
- Ratio [11]: 1.4
- concentration at 4 h [12]: 300 nM
Structure (SMILES): COCCCCC1CCc2cc([C@H]3CC[C@](N)(CO)C3)ccc2C1 (stereo in doubt; 13a)
- Activity (Rattus norvegicus [10]; 2 mg/kg, 4 h): 78%
- fold change (FC) [13]: 1.7

- EC50 [14]: 2.1 nM
- EC50 [15]: 2.7 nM
- EC50 [16]: > 1000 nM
- EC50 [17]: 4.9 nM
- IC50 [18]: 0.016 nM
Structure (SMILES): COCCCCC[C@@H]1CCc2cc([C@H]3CC[C@](N)(COP(=O)(O)O)C3)ccc2C1

- IC50 [19]: 2.5 nM
Structure (SMILES): CCCCCC[C@@H]1CCc2cc([C@H]3CC[C@](N)(COP(=O)(O)O)C3)ccc2C1

- Activity [8]: 66%
- concentration [9]: 86 nM
- Ratio [11]: 0.9
- t1/2 ([22]; 2 mg/kg): 14 h
- concentration ([12]; in vivo, 2 mg/kg, 4 h, 2 mg/kg, 4 h): 215 nM
Structure (SMILES): COCCCC1CCc2cc([C@H]3CC[C@](N)(CO)C3)ccc2C1 (stereo in doubt; 22b)
- Activity [20]: -25%
- Activity (Rattus norvegicus [10]; 2 mg/kg, 4 h): 62%
- fold change (FC) [21]: 1.6
- Activity [23]: -20%

- concentration at 4 h [24]: 43 nM
- Activity [25]: 0%
- concentration at 24 h [26]: 20 nM
- Activity [27]: 60%
Structure (SMILES): CCCSCCC1CCc2cc([C@H]3CC[C@](N)(CO)C3)ccc2C1 (single isomer, unassigned)
- Activity [20]: -61%
- Activity [23]: -26%

- Activity [8]: 81%
- concentration [9]: 51 nM
- Ratio [11]: 8.2
- half-life ([22]; Lewis): 15 h
- concentration at 4 h [12]: 129 nM
Structure (SMILES): COCCCCCC1CCc2cc([C@H]3CC[C@](N)(CO)C3)ccc2C1 (single isomer, unassigned; 23)
- Activity [20]: -40%
- Activity (Rattus norvegicus [10]): 78%
- fold change (FC) [21]: 1.9
- Activity [23]: -20%

- Ratio AUC [28]: 3.7
- Ratio AUC [29]: 5.9
- Ratio AUC [30]: 0.42
- Ratio AUC [31]: 5.6
Structure (SMILES): CCCCCCCCc1ccc(CCC(N)(CO)CO)cc1 [FINGOLIMOD]
